Source: ChEMBL document CHEMBL1123325, “Isomer-dependent cytostatic activity of bis(1-aziridinyl)cyclophosphazenes” (1986)

Experiments:
Format in all cases: functional
L5178Y = assay: In vitro lowest active dose (LAD) in L5178Y mouse lymphoma cells
L1210 [1] = assay: In vitro inhibition dose (cytostatic activity) in L1210 mouse leukemia cells
Mus musculus [2] = assay: Tested for percent median survival time of drug-treated mice over that of untreated control mice at dose of 40 mg/kg
In short: (§1)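 10^5 L1210 leukemia cells from in vitro suspension culture were injected into male (BALB/c × DBA/2)F1 (CDF1) mice as intraperitoneal leukemia. Dosing began 24 h later, with 5 mice per dose and 10 untreated controls. Survival times were recorded. The value is the median survival time of treated mice as a percent of untreated controls (T/C%), with 60-day long-term survivors noted.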

Mus musculus [3] = assay: Compound was tested for percent median survival time of drug-treated mice over that of untreated control mice at dose of 20 mg/kg; in short: as §1
L1210 [4] = assay: Tested in vivo for 50% lethal dose in L1210 mouse leukemia cells
Mus musculus [5] = assay: Compound was tested for percent median survival time of drug-treated mice over that of untreated control mice at dose of 900 mg/kg; in short: as §1
Mus musculus [6] = assay: Compound was tested for percent median survival time of drug-treated mice over that of untreated control mice at dose of 600 mg/kg; in short: as §1
Mus musculus [7] = assay: Tested for percent median survival time of drug-treated mice over that of untreated control mice at dose of 200 mg/kg; in short: as §1
Mus musculus [8] = assay: Compound was tested for percent median survival time of drug-treated mice over that of untreated control mice at dose of 160 mg/kg; in short: as §1
Mus musculus [9] = assay: Compound was tested for percent median survival time of drug-treated mice over that of untreated control mice at dose of 180 mg/kg; in short: as §1
Mus musculus [10] = assay: Compound was tested for percent median survival time of drug-treated mice over that of untreated control mice at dose of 70 mg/kg; in short: as §1
Mus musculus [11] = assay: Compound was tested for percent median survival time of drug-treated mice over that of untreated control mice at dose of 140 mg/kg; in short: as §1
Mus musculus [12] = assay: Compound was tested for percent median survival time of drug-treated mice over that of untreated control mice at dose of 100 mg/kg; in short: as §1
Mus musculus [13] = assay: Compound was tested for percent median survival time of drug-treated mice over that of untreated control mice at dose of 150 mg/kg; in short: as §1
Mus musculus [14] = assay: Compound was tested for percent median survival time of drug-treated mice over that of untreated control mice at dose of 80 mg/kg; in short: as §1
Mus musculus [15] = assay: Compound was tested for percent median survival time of drug-treated mice over that of untreated control mice at dose of 60 mg/kg; in short: as §1
Mus musculus [16] = assay: Compound was tested for percent median survival time of drug-treated mice over that of untreated control mice at dose of 120 mg/kg; in short: as §1
Mus musculus [17] = assay: Compound was tested for percent median survival time of drug-treated mice over that of untreated control mice at dose of 90 mg/kg; in short: as §1
Mus musculus [18] = assay: Compound was tested for percent median survival time of drug-treated mice over that of untreated control mice at dose of 110 mg/kg; in short: as §1
Mus musculus [19] = assay: Compound was tested for percent median survival time of drug-treated mice over that of untreated control mice at dose of 300 mg/kg; in short: as §1
Mus musculus [20] = assay: Compound was tested for percent median survival time of drug-treated mice over that of untreated control mice at dose of 350 mg/kg; in short: as §1
Mus musculus [21] = assay: Compound was tested for percent median survival time of drug-treated mice over that of untreated control mice at dose of 30 mg/kg; in short: as §1
Mus musculus [22] = assay: Compound was tested for percent median survival time of drug-treated mice over that of untreated control mice at dose of 50 mg/kg; in short: as §1
Mus musculus [23] = assay: Compound was tested for percent median survival time of drug-treated mice over that of untreated control mice at dose of 800 mg/kg; in short: as §1
Mus musculus [24] = assay: Compound was tested for percent median survival time of drug-treated mice over that of untreated control mice at dose of 400 mg/kg; in short: as §1

SMILES | LAD (L5178Y) | ID50 (L1210 [1]) | LD50 (L1210 [4]) | other results
CN(C)P1(N(C)C)=N[P@](N(C)C)(N2CC2)=NP(N(C)C)(N(C)C)=N[P@](N(C)C)(N2CC2)=N1 | 4e-06 M l-1 | 5.5e-06 M l-1 | – | –
C1CN1P1(N2CC2)=NP(N2CC2)(N2CC2)=NP(N2CC2)(N2CC2)=N1 | – | 2e-06 M l-1 | 50 mg/kg | T/C (Mus musculus [2]): 163%; T/C (Mus musculus [3]): 200%
C1CN(P2(N3CCOCC3)=N[P@](N3CCOCC3)(N3CC3)=N[P@@](N3CCOCC3)(N3CC3)=N2)CCO1 | 3e-05 M l-1 | 2.47e-05 M l-1 | 800 mg/kg | T/C (Mus musculus [5]): 163%; T/C (Mus musculus [6]): 163%
CN(C)P1(N(C)C)=NP(N(C)C)(N(C)C)=NP(N(C)C)(N2CC2)=NP(N(C)C)(N(C)C)=N1 (centres undefined) | 6.4e-05 M l-1 | 1.21e-05 M l-1 | – | –
C1CCN(P2(N3CCCC3)=NP(N3CC3)(N3CC3)=NP(N3CC3)(N3CC3)=N2)C1 | – | 2.7e-06 M l-1 | 220 mg/kg | T/C (Mus musculus [7]): 211%; T/C (Mus musculus [8]): 178%
C1CN(P2(N3CCOCC3)=NP(N3CCOCC3)(N3CCOCC3)=NP(N3CC3)(N3CC3)=N2)CCO1 | 0.00012 M l-1 | 0.00013 M l-1 | – | –
CNP1(NC)=NP(NC)(NC)=NP(N2CC2)(N2CC2)=NP(NC)(NC)=N1 | 1.8e-05 M l-1 | 6.5e-06 M l-1 | – | –
C1CN(P2(N3CCOCC3)=NP(N3CCOCC3)(N3CCOCC3)=NP(N3CCOCC3)(N3CC3)=N2)CCO1 (centres undefined) | >0.0003 M l-1 | >0.00025 M l-1 | – | –
C1CCN(P2(N3CCCCC3)=NP(N3CC3)(N3CC3)=NP(N3CC3)(N3CC3)=N2)CC1 | – | 3.6e-06 M l-1 | 250 mg/kg | T/C (Mus musculus [7]): 156%
C1CN(P2(N3CCOCC3)=N[P@](N3CCOCC3)(N3CC3)=N[P@](N3CCOCC3)(N3CC3)=N2)CCO1 | 6e-05 M l-1 | 3.35e-05 M l-1 | – | –
CNP1(NC)=N[P@](NC)(N2CC2)=NP(NC)(NC)=N[P@@](NC)(N2CC2)=N1 | 5e-07 M l-1 | 4.6e-06 M l-1 | 200 mg/kg | T/C (Mus musculus [9]): 311%; T/C (Mus musculus [10]): 289%; T/C (Mus musculus [11]): 333%; T/C (Mus musculus [12]): 244%
CNP1(NC)=N[P@@](NC)(N2CC2)=NP(NC)(NC)=N[P@@](NC)(N2CC2)=N1 | 5e-07 M l-1 | 4.6e-06 M l-1 | 200 mg/kg | T/C (Mus musculus [7]): 213%; T/C (Mus musculus [13]): 200%
CNP1(NC)=N[P@](NC)(N2CC2)=N[P@](NC)(N2CC2)=N1 | 1e-06 M l-1 | 5e-06 M l-1 | 70 mg/kg | T/C (Mus musculus [14]): 175%; T/C (Mus musculus [2]): 250%; T/C (Mus musculus [15]): 275%
CN(C)P1(N(C)C)=N[P@](N(C)C)(N2CC2)=NP(N(C)C)(N(C)C)=N[P@@](N(C)C)(N2CC2)=N1 | 1e-06 M l-1 | 7.5e-06 M l-1 | 150 mg/kg | T/C (Mus musculus [16]): 125%; T/C (Mus musculus [8]): <100%
CN(C)P1(N(C)C)=NP(N(C)C)(N(C)C)=NP(N2CC2)(N2CC2)=N1 | 2e-05 M l-1 | 1.95e-05 M l-1 | – | –
CNP1(NC)=NP(NC)(NC)=N[P@@](NC)(N2CC2)=N[P@](NC)(N2CC2)=N1 | 2e-06 M l-1 | 1.8e-06 M l-1 | 100 mg/kg | T/C (Mus musculus [14]): 263%; T/C (Mus musculus [2]): 238%; T/C (Mus musculus [12]): 213%; T/C (Mus musculus [15]): 275%
CN(C)P1(N(C)C)=NP(N(C)C)(N(C)C)=NP(N2CC2)(N2CC2)=NP(N(C)C)(N(C)C)=N1 | 2e-06 M l-1 | 1.19e-05 M l-1 | – | –
CNP1(NC)=NP(NC)(NC)=NP(NC)(N2CC2)=NP(NC)(NC)=N1 (centres undefined) | 0.00015 M l-1 | 5.69e-05 M l-1 | – | –

SMILES | LAD (L5178Y) | ID50 (L1210 [1]) | LD50 (L1210 [4]) | other results
CN(C)P1(N(C)C)=NP(N(C)C)(N(C)C)=N[P@@](N(C)C)(N2CC2)=N[P@](N(C)C)(N2CC2)=N1 | 2e-06 M l-1 | 6.6e-06 M l-1 | – | –
C1CCN([P@@]2(N3CC3)=NP(N3CC3)(N3CC3)=N[P@@](N3CCCCC3)(N3CC3)=N2)CC1 | – | 2.1e-06 M l-1 | 140 mg/kg | T/C (Mus musculus [17]): 167%; T/C (Mus musculus [18]): 189%
C1CN([P@@]2(N3CC3)=NP(N3CC3)(N3CC3)=N[P@@](N3CCOCC3)(N3CC3)=N2)CCO1 | – | 4.7e-06 M l-1 | 250 mg/kg | T/C (Mus musculus [7]): 200%; T/C (Mus musculus [8]): 213%
C1CCN(P2(N3CCCC3)=NP(N3CCCC3)(N3CCCC3)=NP(N3CC3)(N3CC3)=N2)C1 | 4e-06 M l-1 | 1.86e-05 M l-1 | – | –
CN(C)P1(N(C)C)=N[P@@](N(C)C)(N2CC2)=N[P@](N(C)C)(N2CC2)=N1 | 5e-07 M l-1 | 2.9e-06 M l-1 | – | –
C1CN(P2(N3CCOCC3)=NP(N3CC3)(N3CC3)=NP(N3CC3)(N3CC3)=N2)CCO1 | – | 5.8e-06 M l-1 | 400 mg/kg | T/C (Mus musculus [19]): 175%; T/C (Mus musculus [20]): 200%
C1CCN(P2(N3CCCC3)=N[P@](N3CCCC3)(N3CC3)=N[P@](N3CCCC3)(N3CC3)=N2)C1 | 1e-06 M l-1 | 6.7e-06 M l-1 | – | –
CN(C)P1(N(C)C)=N[P@](N(C)C)(N2CC2)=N[P@](N(C)C)(N2CC2)=N1 | 5e-07 M l-1 | 7.3e-06 M l-1 | – | –
CNP1(NC)=N[P@@](NC)(N2CC2)=N[P@](NC)(N2CC2)=N1 | 1e-06 M l-1 | 3.3e-06 M l-1 | 50 mg/kg | T/C (Mus musculus [21]): 200%; T/C (Mus musculus [2]): 222%; T/C (Mus musculus [22]): 289%
CCOC(=O)CNP1(NCC(=O)OCC)=NP(N2CC2)(N2CC2)=NP(N2CC2)(N2CC2)=N1 | – | 7.2e-06 M l-1 | 170 mg/kg | T/C (Mus musculus [16]): 125%; T/C (Mus musculus [13]): <100%
C1CCN(P2(N3CCCC3)=NP(N3CCCC3)(N3CCCC3)=NP(N3CCCC3)(N3CC3)=N2)C1 (centres undefined) | 1.2e-05 M l-1 | 4.43e-05 M l-1 | – | –
CN(C)P1(N(C)C)=NP(N(C)C)(N(C)C)=NP(N(C)C)(N2CC2)=N1 (centres undefined) | >0.0003 M l-1 | >0.00025 M l-1 | – | –
C1CCN(P2(N3CC3)=NP(N3CC3)(N3CC3)=NP(N3CC3)(N3CC3)=N2)CC1 (centres undefined) | – | 1.5e-06 M l-1 | 80 mg/kg | T/C (Mus musculus [10]): 213%; T/C (Mus musculus [15]): 175%
C1CCN(P2(N3CCCC3)=N[P@@](N3CCCC3)(N3CC3)=N[P@](N3CCCC3)(N3CC3)=N2)C1 | 1e-06 M l-1 | 4.8e-06 M l-1 | – | –
CN[P@@]1(N)=NP(N2CC2)(N2CC2)=N[P@](N)(NC)=N1 | 8e-06 M l-1 | 5.05e-05 M l-1 | – | –
CNP1(NC)=NP(NC)(NC)=NP(NC)(N2CC2)=N1 (centres undefined) | 0.0002 M l-1 | >0.00025 M l-1 | 800 mg/kg | T/C (Mus musculus [5]): 225%; T/C (Mus musculus [6]): 175%
CNP1(NC)=NP(NC)(NC)=NP(N2CC2)(N2CC2)=N1 | 8e-06 M l-1 | 2.78e-05 M l-1 | 600 mg/kg | T/C (Mus musculus [23]): 188%; T/C (Mus musculus [24]): 163%; T/C (Mus musculus [6]): 150%
